Assay results published in ChEMBL document CHEMBL3351313, “Discovery of (S)-2-cyclopentyl-N-((1-isopropylpyrrolidin2-yl)-9-methyl-1-oxo-2,9-dihydro-1H-pyrrido[3,4-b]indole-4-carboxamide (VU0453379): a novel, CNS penetrant glucagon-like peptide 1 receptor (GLP-1R) positive allosteric modulator (PAM)” (J Med Chem, 2014).
Activity calls are given as the source filed them. The calls are words filed in the database; no cut-off is given here.

Experiments:
[1] = molecular target: T1, Glucagon-like peptide 1 receptor (Homo sapiens, UniProt P43220); experiment: Positive allosteric modulation of human recombinant GLP1 receptor expressed in 9-3-H cells by calcium mobilization assay; type: functional, cell-based
T1 sequence (P43220 whole entry): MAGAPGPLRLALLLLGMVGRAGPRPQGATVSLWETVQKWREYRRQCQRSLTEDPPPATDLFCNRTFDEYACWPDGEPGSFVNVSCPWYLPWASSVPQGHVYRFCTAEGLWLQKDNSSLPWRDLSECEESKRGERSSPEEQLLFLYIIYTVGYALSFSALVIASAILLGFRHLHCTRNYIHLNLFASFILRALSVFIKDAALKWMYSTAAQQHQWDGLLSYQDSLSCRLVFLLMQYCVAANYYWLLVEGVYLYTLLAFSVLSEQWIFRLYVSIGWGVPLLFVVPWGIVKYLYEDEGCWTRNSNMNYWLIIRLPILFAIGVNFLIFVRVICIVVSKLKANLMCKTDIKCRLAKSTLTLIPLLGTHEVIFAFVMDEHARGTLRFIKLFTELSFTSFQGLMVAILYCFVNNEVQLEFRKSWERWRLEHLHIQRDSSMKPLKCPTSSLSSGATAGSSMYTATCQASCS

[2] = molecular target: T1, Glucagon-like peptide 1 receptor; experiment: Positive allosteric modulation of human recombinant GLP1 receptor expressed in 9-3-H cells by calcium mobilization assay relative to control; type: functional, cell-based
[3] = Half life in rat at 1 mg/kg, iv and […], po; type: ADME, organism-based; design: dose 1 mg/kg, route oral; settings: in vivo
Procedure, shortened: (§1)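 Male Sprague–Dawley rats were dosed IV at 1 mg/kg and PO at […]. Plasma pharmacokinetic parameters were derived from these doses.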

[4] = Intrinsic clearance in rat liver microsomes; type: ADME; settings: read-out: CLH
Plasma [5] = experiment: Fraction unbound in human plasma; type: ADME, cell-free
[6] = molecular target: T1, Glucagon-like peptide 1 receptor; experiment: Positive allosteric modulation of human recombinant GLP1 receptor expressed in 9-3-H cells by calcium mobilization assay in presence of EC20 of GLP1 relative to control; type: functional, cell-based
[7] = Intrinsic clearance in human liver microsomes; type: ADME; settings: read-out: CLH
Procedure, shortened: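 Human liver microsome clearance was scaled to predicted hepatic clearance by the well-stirred model. The model used 20 g liver per kg body weight and 21 mL/kg hepatic blood flow.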

Nucleic Acid = experiment: Ratio of drug level in brain to plasma at 10 mg/kg, ip; type: ADME, organism-based; design: dose 10 mg/kg, route intraperitoneal; settings: rat
Procedure, shortened: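 Rats were dosed IP at 10 mg/kg. Plasma and brain levels were measured at 0.5 h, and the brain:plasma ratio was given as Kp and as Kp,uu, using unbound fractions.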

[8] = molecular target: T1, Glucagon-like peptide 1 receptor; experiment: Positive allosteric modulation of human recombinant GLP1 receptor expressed in 9-3-H cells by calcium mobilization assay in presence of EC20 of liragulitide; type: functional, cell-based
Rattus norvegicus = experiment: Volume of distribution at steady state in rat at 1 mg/kg, iv and […], po; type: ADME, organism-based; design: dose 1 mg/kg, route oral; settings: in vivo; procedure, shortened: as §1
Cytochrome P450 1A2 = molecular target: T2, Cytochrome P450 1A2 (Homo sapiens, UniProt P05177); experiment: Inhibition of CYP1A2 (unknown origin); type: ADME
T2 sequence (P05177 whole entry): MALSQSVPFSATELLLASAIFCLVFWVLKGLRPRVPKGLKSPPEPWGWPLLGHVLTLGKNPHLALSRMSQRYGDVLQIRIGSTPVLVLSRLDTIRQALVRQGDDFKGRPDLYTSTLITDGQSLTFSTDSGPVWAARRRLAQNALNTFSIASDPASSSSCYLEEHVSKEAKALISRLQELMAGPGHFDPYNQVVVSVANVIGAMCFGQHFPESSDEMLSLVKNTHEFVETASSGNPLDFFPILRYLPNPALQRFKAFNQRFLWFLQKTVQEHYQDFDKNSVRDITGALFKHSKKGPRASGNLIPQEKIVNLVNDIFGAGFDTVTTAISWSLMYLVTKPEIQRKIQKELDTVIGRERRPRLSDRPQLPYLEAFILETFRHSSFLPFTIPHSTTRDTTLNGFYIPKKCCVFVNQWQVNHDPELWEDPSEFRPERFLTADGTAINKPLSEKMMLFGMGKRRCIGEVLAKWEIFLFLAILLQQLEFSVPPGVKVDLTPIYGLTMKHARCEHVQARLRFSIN
Procedure, shortened: (§2)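 An in vitro cassette P450 inhibition assay was run in microsomes, with 1A2, 2C9, 2D6 and 3A4 tested together. IC50 values are reported in μM.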

[9] = molecular target: T1, Glucagon-like peptide 1 receptor; experiment: Positive allosteric modulation of human recombinant GLP1 receptor expressed in 9-3-H cells by calcium mobilization assay in presence of EC20 of liragulitide relative to control; type: functional, cell-based
Brain = experiment: Fraction unbound in rat brain homogenate; type: ADME, tissue-based
[10] = molecular target: T1, Glucagon-like peptide 1 receptor; experiment: Positive allosteric modulation of human recombinant GLP1 receptor expressed in 9-3-H cells by calcium mobilization assay in presence of EC20 of exenatide relative to control; type: functional, cell-based
Cytochrome P450 2C9 = Cytochrome P450 2C9 (Homo sapiens, UniProt P11712); experiment: Inhibition of CYP2C9 (unknown origin); type: ADME; procedure, shortened: as §2
Cytochrome P450 2C9, sequence (P11712 whole entry): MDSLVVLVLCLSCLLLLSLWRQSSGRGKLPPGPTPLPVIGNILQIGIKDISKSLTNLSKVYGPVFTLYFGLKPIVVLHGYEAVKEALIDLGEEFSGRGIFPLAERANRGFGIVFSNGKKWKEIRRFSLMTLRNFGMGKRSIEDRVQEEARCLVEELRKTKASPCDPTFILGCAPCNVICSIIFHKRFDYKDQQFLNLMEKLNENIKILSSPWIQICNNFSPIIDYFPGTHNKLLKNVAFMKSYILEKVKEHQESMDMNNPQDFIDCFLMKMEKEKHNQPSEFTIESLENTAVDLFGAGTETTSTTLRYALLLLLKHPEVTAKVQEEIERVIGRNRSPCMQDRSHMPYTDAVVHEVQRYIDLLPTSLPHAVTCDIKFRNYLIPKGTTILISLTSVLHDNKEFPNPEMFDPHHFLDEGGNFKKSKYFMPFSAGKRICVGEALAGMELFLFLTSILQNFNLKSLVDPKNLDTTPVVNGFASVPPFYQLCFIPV

[11] = molecular target: T1, Glucagon-like peptide 1 receptor; experiment: Positive allosteric modulation of human recombinant GLP1 receptor expressed in 9-3-H cells by calcium mobilization assay in presence of EC20 of exenatide; type: functional, cell-based
[12] = molecular target: T1, Glucagon-like peptide 1 receptor; experiment: Positive allosteric modulation of human recombinant GLP1 receptor expressed in 9-3-H cells assessed as fold change at 30 uM by calcium mobilization assay […] relative to control; type: functional, cell-based
Plasma [13] = experiment: Fraction unbound in rat plasma; type: ADME, cell-free
[14] = molecular target: T1, Glucagon-like peptide 1 receptor; experiment: Positive allosteric modulation of human recombinant GLP1 receptor expressed in 9-3-H cells by calcium mobilization assay in presence of EC20 of GLP1; type: functional, cell-based
[15] = molecular target: Glucagon receptor (Homo sapiens) (UniProt P47871); experiment: Activity at glucagon receptor (unknown origin)
Glucagon receptor (Homo sapiens), sequence (P47871 whole entry, looked up): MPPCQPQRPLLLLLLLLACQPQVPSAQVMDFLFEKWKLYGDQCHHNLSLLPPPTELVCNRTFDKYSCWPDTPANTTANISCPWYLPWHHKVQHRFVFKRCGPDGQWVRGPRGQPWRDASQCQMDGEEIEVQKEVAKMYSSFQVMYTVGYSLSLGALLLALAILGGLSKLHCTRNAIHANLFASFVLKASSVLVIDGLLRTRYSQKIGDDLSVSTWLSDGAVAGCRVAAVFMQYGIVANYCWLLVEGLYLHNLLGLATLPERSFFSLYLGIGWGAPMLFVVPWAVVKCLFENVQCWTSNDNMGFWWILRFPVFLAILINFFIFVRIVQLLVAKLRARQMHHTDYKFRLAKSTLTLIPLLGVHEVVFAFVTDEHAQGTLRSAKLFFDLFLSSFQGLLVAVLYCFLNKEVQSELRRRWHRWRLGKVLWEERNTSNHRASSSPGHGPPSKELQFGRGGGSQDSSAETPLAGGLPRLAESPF

[16] = molecular target: Melanocortin receptor 4 (Homo sapiens) (UniProt P32245); experiment: Activity at melanocortin 4 receptor (unknown origin)
Melanocortin receptor 4 (Homo sapiens), sequence (P32245 whole entry): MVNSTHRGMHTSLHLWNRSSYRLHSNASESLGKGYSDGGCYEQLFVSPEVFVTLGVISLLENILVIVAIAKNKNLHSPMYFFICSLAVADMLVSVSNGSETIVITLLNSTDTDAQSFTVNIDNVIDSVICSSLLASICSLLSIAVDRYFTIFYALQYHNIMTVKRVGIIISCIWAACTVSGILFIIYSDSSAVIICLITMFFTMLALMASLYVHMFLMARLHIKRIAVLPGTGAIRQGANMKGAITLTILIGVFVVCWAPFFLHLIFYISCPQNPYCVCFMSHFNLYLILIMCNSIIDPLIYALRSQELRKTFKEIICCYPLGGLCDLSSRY

Cytochrome P450 2D6 = Cytochrome P450 2D6 (Homo sapiens, UniProt P10635); experiment: Inhibition of CYP2D6 (unknown origin); type: ADME; procedure, shortened: as §2
Cytochrome P450 2D6, sequence (P10635 whole entry): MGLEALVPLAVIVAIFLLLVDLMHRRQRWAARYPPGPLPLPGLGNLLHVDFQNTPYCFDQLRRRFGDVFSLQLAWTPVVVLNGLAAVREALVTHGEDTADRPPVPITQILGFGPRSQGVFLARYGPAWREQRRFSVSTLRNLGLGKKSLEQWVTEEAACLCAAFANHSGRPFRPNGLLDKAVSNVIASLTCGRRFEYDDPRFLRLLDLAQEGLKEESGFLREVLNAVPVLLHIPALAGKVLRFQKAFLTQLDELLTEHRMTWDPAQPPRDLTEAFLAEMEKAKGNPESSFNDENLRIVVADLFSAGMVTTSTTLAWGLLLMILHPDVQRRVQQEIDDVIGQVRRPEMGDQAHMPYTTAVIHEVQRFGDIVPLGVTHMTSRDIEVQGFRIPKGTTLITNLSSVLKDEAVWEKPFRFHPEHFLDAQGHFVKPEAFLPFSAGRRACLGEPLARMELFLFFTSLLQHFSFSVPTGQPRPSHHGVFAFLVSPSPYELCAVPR

Cytochrome P450 3A4 = Cytochrome P450 3A4 (Homo sapiens, UniProt P08684); experiment: Inhibition of CYP3A4 (unknown origin)
Cytochrome P450 3A4, sequence (P08684 whole entry): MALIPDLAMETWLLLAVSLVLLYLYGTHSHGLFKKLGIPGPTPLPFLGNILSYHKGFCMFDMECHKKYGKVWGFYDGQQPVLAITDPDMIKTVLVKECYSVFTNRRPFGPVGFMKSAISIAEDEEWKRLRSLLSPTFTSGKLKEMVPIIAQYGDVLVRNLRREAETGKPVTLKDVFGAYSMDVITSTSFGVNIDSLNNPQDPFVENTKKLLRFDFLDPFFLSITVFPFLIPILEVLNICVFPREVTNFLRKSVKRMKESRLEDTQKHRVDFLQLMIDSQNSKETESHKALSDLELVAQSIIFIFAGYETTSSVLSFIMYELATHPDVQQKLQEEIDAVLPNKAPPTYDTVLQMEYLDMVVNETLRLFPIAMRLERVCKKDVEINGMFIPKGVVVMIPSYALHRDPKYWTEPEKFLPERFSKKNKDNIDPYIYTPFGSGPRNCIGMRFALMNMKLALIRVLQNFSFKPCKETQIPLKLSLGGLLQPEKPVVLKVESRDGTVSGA

Question: What does the source list for `COc1ccccc1CN1CCC[C@H]1CNC(=O)c1cn(C2CCCC2)c(=O)c2c1c1ccccc1n2C`?
Answer: EC50 ([1]; read-out: EC50): 12.1 µM; Emax [2]: 68.3%

Question: For `CCCN1CCC[C@H]1CNC(=O)c1cn(C2CCCC2)c(=O)c2c1c1ccccc1n2C`, which EC50 ([1]; read-out: EC50) is on record?
Answer: The EC50 was 6.5 µM.

Question: And the Emax [2]?
Answer: The Emax was 48.4%.

Question: With `CC(C)N1CCC[C@H]1CNC(=O)c1cn(C2CCCC2)c(=O)c2c1c1ccccc1n2C` as the compound, how does the half-life [3] read?
Answer: Its half-life is 58 min.

Question: And the CLint scaled [4]?
Answer: The CLint scaled was 1.19 L/h/kg.

Question: And the Fu (Plasma [5])?
Answer: Its Fu is 0.146.

Question: And the Emax [6]?
Answer: Its Emax is 59.2%.

Question: And the EC50 ([1]; read-out: EC50)?
Answer: Its EC50 is 1.3 µM.

Question: What about the CLint scaled [7] of the same compound?
Answer: Its CLint scaled is 4.19 L/h/kg.

Question: What about the “K(p,uu,brain)” value (Nucleic Acid) of the same compound?
Answer: The value was 0.27.

Question: What about the Kp (Nucleic Acid) of the same compound?
Answer: Its Kp is 2.7.

Question: And the EC50 [8]?
Answer: The EC50 was 30 µM.

Question: And the Vdss (Rattus norvegicus)?
Answer: Its Vdss is 4 L/kg.

Question: And the IC50 (Cytochrome P450 1A2)?
Answer: Its IC50 is > 30 µM.

Question: What about the Emax [9] of the same compound?
Answer: The Emax was 59.2%.

Question: What about the Fu (Brain) of the same compound?
Answer: Its Fu is 0.015.

Question: What about the Emax [10] of the same compound?
Answer: The Emax was 71.5%.

Question: And the IC50 (Cytochrome P450 2C9)?
Answer: Its IC50 is > 30 µM.

Question: And the Emax [2]?
Answer: Its Emax is 59.2%.

Question: What about the EC50 [11] of the same compound?
Answer: Its EC50 is 8.4 µM.

Question: What about the Emax [12] of the same compound?
Answer: The Emax was 20%.

Question: And the Fu (Plasma [13])?
Answer: The Fu was 0.158.

Question: What about the EC50 [14] of the same compound?
Answer: Its EC50 is 1.8 µM.

Question: For `CCN1CCCC1CNC(=O)c1cn(C2CCCC2)c(=O)c2c1c1ccccc1n2C` (racemic), which Activity [15] is on record?
Answer: The Activity was “inactive”.

Question: And the EC50 ([1]; read-out: EC50)?
Answer: The EC50 was 4.1 µM.

Question: And the Activity [16]?
Answer: Its Activity is “inactive”.

Question: And the Emax [2]?
Answer: Its Emax is 58.9%.

Question: Which EC50 ([1]; read-out: EC50) does the source give for `CCCCCCN1CCC[C@H]1CNC(=O)c1cn(C2CCCC2)c(=O)c2c1c1ccccc1n2C` here?
Answer: The EC50 was 10.3 µM.

Question: What about the Emax [2] of the same compound?
Answer: Its Emax is 55.7%.

Question: For `Cn1c2ccccc2c2c(C(=O)NC[C@@H]3CCCN3CCc3ccccc3)cn(C3CCCC3)c(=O)c21`, which EC50 ([1]; read-out: EC50) is on record?
Answer: Its EC50 is 14.1 µM.

Question: And the EC50 ([1]; read-out: pEC50 (converted))?
Answer: The EC50 was 18.2 µM.

Question: And the Emax [2]?
Answer: The Emax was 68.5%.

Question: Which Fu (Plasma [5]) does the source give for `CCN1CCC[C@H]1CNC(=O)c1cn(C2CCCC2)c(=O)c2c1c1ccccc1n2C` here?
Answer: Its Fu is > 10%.

Question: What about the EC50 ([1]; read-out: EC50) of the same compound?
Answer: The EC50 was 2.4 µM.

Question: What about the EC50 ([1]; read-out: pEC50 (converted)) of the same compound?
Answer: Its EC50 is 2.04 µM.

Question: What about the IC50 (Cytochrome P450 2D6) of the same compound?
Answer: Its IC50 is > 20 µM.

Question: And the IC50 (Cytochrome P450 1A2)?
Answer: Its IC50 is > 20 µM.

Question: What about the IC50 (Cytochrome P450 2C9) of the same compound?
Answer: Its IC50 is > 20 µM.

Question: And the Emax [2]?
Answer: The Emax was 53.4%.

Question: What about the IC50 (Cytochrome P450 3A4) of the same compound?
Answer: The IC50 was 3.2 µM.

Question: And the Fu (Plasma [13])?
Answer: Its Fu is > 10%.
